# ARNT-TACC3 inh – ARNT/TACC3 interaction disruption | inhibition, % at 9.99 µM | AlphaScreen His-ARNT PAS-B/GST-TACC3 binding, luminescence; TACC3 fragment carries E629A point mutation | Q9Y6A5 | 390,000 compounds, 0.66% hits;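 active means mean inhibition of replicates at least 50% and at least half of replicates each reaching 50%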;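 further: 0% = complete ARNT plus TACC3 wells and 100% = ARNT alone without TACC3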
# mABHD4 FP – inhibitors of mouse ABHD4. Q8VD66. purified mABHD4, FP-Rh probe fluorescence polarization. inhibition, % at 8.92 µM. 370,000 compounds, 0.54% hits;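 active means inhibition exceeding the mean over every tested compound plus 3 SD, cut at about 30% in these data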;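 further: 0% = plate median of compound wells and 100% = S159A mutant with DMSO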
#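 Doses – 8.92 µM, single dose · Material – wild-type mouse ABHD4 protein · Replication – single well per compound (singlicate) · Measure – percent inhibition of probe binding, normalized to plate controls · Schedule – 45 min compound pre-incubation plus 60 min probe step, 25 °C · Detection – fluorescence polarization with parallel and perpendicular emission, 525/598 nm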
# HTRA1 inhibitor – inhibitors of human serine peptidase HTRA1 | recombinant HTRA1, FP-rhodamine activity-based probe, fluorescence polarization | Q92743 | 340,000 compounds, 0.5% hits | inhibition, % at 5.96 µM | AID 504803; in the data active means inhibition above about 36%;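 further: 0% = enzyme with DMSO and 100% = wells lacking enzyme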
# TCR-CD3 inh – inhibitors of human TCR-CD3 interaction; TAMRA-labeled TCR probe fluorescence, biochemical; inhibition, % at 9.4 µM; 360,000 compounds, 0.37% hits; AID 651800; in the data active means inhibition above about 19%;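 further: recombinant mutant TCR 2C K166C tagged with TAMRA read by polarization; 0% = receptor in buffer alone and 100% = receptor with positive control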
# SIAE inh – inhibitors of human sialic acid acetylesterase SIAE | inhibition, % at 9.66 µM | 370,000 compounds, 0.69% hits | Q9HAT2 | AID 1053197 | SIAE FP-Rh probe binding, fluorescence polarization;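 active means inhibition above a cutoff: mean of compounds within the control limits plus 3 SD of those, cut at about 17% in these data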;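 further: 0% = plate median of compound wells and 100% = probe without SIAE protein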
# Target sequence (Q9HAT2 whole entry, looked up): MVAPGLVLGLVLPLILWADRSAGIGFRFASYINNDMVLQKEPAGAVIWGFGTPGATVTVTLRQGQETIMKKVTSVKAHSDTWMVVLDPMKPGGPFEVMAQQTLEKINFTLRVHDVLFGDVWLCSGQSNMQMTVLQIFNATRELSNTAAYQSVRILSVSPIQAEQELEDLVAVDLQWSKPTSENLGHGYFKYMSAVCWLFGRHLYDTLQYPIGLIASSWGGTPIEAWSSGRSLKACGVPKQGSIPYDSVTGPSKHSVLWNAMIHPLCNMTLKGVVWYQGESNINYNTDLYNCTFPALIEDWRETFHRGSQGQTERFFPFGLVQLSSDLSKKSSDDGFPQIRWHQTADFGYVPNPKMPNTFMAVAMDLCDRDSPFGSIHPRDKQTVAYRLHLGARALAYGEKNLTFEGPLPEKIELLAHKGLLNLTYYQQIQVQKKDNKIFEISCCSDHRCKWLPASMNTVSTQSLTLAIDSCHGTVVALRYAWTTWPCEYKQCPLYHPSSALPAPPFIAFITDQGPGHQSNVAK
# mABHD4 conf – confirmation of mouse ABHD4 inhibitors. AID 720658. inhibition, % at 8.92 µM. 1,800 compounds, 55% hits. shares compounds with mABHD4 FP. purified mABHD4, FP-Rh probe fluorescence polarization;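 active means mean inhibition across replicates above the hit cutoff set in the primary screen, cut at about 30% in these data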;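 further: 0% = wild-type ABHD4 with DMSO and 100% = catalytically dead S159A mutant with DMSO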
# * marks the source's active call; other numbers are inactive results; x = not tested or not shown. Shown are actives, neighbours in structure and some others; about 1.8% of the full set was active somewhere.
SMILES,ARNT-TACC3 inh,mABHD4 FP,HTRA1 inhibitor,TCR-CD3 inh,SIAE inh,mABHD4 conf
CC1=Nc2nc(N3CCCCC3)c(C#N)c3c4c(nc(c23)N1)N(c1ccc(C(C)C)cc1)C(=O)C4,-6.8,43.9*,2.4,5.2,5.8,42.1*
CN(C)c1ccc(N=Nc2ccc(S(=O)(=O)O)cc2)c2ccccc12,10.4,55.9*,26.2,-3.5,-0.5,60.0*
Cc1ccc(Nc2nc(-c3ccc(O)c(O)c3)cs2)nc1,x,41.7*,x,12.8,12.6,52.8*
CC(CCc1ccc(O)cc1)NCCc1ccc(O)c(O)c1 (configuration not stated),2.5,32.6*,32.0,-9.2,7.6,14.9
Cc1ccc2nc(CSc3nc(C)cc(C)c3C#N)[nH]c2c1,-5.3,44.3*,-3.7,5.5,2.6,15.2
COC(=O)C1=C(C)N(Cc2ccc(C(F)(F)F)cc2)C(=NCc2ccccc2)NC1c1ccccc1 (configuration not stated),x,33.2*,x,-3.2,-11.8,48.2*
Cc1ccc(/C=C(\CCC(=O)O)c2nc3ccccc3s2)cc1[N+](=O)[O-],-2.8,-27.6,-18.1,-7.3,-18.4,x
CC(C)NC(=O)N(C)C[C@@H]1Oc2ccc(NS(=O)(=O)c3ccc(F)cc3)cc2CC(=O)N([C@H](C)CO)C[C@H]1C,-2.0,x,x,x,x,x
CCN(CC)S(=O)(=O)c1ccc2c(c1)NC(=O)C1CCCN21 (configuration not stated),0.0,31.2*,-6.9,-9.1,-8.3,43.9*
Cc1ccc(-n2[nH]c(C)c(C=Nc3ccc4[nH]c(=O)[nH]c4c3)c2=O)cc1C,-0.4,1.2,6.4,-0.6,4.6,x
COc1ccc(NC(=O)N(C)C[C@H]2Oc3ccc(NC(=O)CCCCCC(=O)Nc4ccccc4N)cc3CC(=O)N([C@@H](C)CO)C[C@H]2C)cc1,-17.2,x,x,x,x,x
COc1ccc(S(=O)(=O)N(C(=O)c2ccco2)c2cc3sc(=O)oc3c3ccccc23)cc1,28.8,53.9*,21.7,2.7,-52.8,30.5*
Oc1cccc2c(NC(=S)Nc3ccc(OC(F)F)cc3)cccc12,x,33.5*,16.0,-3.0,13.5,11.0
Cc1ccc(S(=O)(=O)NNC(=O)C(=O)NNc2ccccn2)cc1,63.3*,42.2*,4.5,-3.0,-3.2,34.6*
NC(=O)c1ccsc1NC(=O)COC(=O)c1ccc([N+](=O)[O-])o1,x,-7.7,11.4,6.9,1.9,x
CN1C(=O)c2cc(NC(=O)c3cccs3)ccc2OC[C@@H]2O[C@@H](CC(=O)NCCN3CCCCC3)CC[C@H]21,-7.1,x,x,x,x,x
Cc1cc([N+](=O)[O-])ccc1N=Nc1c(N)[nH]n(-c2ccccc2)c1=O,6.7,29.9*,3.2,8.3,9.0,40.8*
C[C@@H]1CN([C@H](C)CO)C(=O)Cc2cc(NC(=O)CCN3CCOCC3)ccc2O[C@@H]1CN(C)Cc1ccncc1,5.2,x,x,x,x,x
Oc1ccc(NC(=S)Nc2ccccc2)cc1,4.3,42.4*,5.4,8.3,7.6,-7.1
CC(C)(C)[S@](=O)N1Cc2cc(C(=O)NCc3ccccc3F)nc(-c3cccc(-c4cccnc4)c3)c2[C@@H]1CCO,2.6,x,x,x,x,x
COC(=O)C1=C(C)N(Cc2ccc(C(F)(F)F)cc2)C(=NCc2ccccc2)NC1c1cccc(Cl)c1 (configuration not stated),x,36.7*,x,5.1,6.7,44.3*
COc1ccccc1CNc1nc(NCc2ccc(C(C)C)cc2)c2sccc2n1,x,35.6*,x,2.6,10.2,33.6*
Oc1cccc(-c2nnc(-c3cccc(O)c3)nn2)c1,-11.2,42.1*,-1.5,2.5,-0.6,60.2*
CN(C)[C@H]1CCN([C@H]2CS(=O)(=O)N[C@@H]2COCc2ccccc2)C1,x,1.6,x,-2.8,-1.6,x
CCOC(=O)c1[nH]c(C)c(C(=O)N2CCN(c3ccccc3)CC2)c1C,-6.1,-1.0,-4.3,8.2,0.9,x
SMILES,ARNT-TACC3 inh,mABHD4 FP,HTRA1 inhibitor,TCR-CD3 inh,SIAE inh,mABHD4 conf
CC(=O)C1C(=O)c2c(cccc2[N+](=O)[O-])C1=Nc1cccc(Cl)c1 (configuration not stated),10.3,35.9*,14.1,8.2,7.7,60.7*
CC(Oc1ccccc1)C(=O)Nc1nc(-c2ccncc2)cs1 (configuration not stated),x,-0.2,-3.3,3.3,4.0,x
Cc1noc(C)c1NC(=O)Nc1ccc2c(c1)C(=O)N([C@@H](C)CO)C[C@@H](C)[C@H](CN(C)C(=O)Nc1ccc(F)cc1)OCCCC[C@@H](C)O2,-3.6,x,x,x,x,x
Cc1ccccc1NC(=O)Cc1nc(COC(=O)c2ccc(O)cc2O)cs1,10.1,10.0,-17.2,11.4,-4.4,x
CC(C)C(OC(=O)c1ccc(Cl)nc1)C(=O)NC1CCCCC1 (configuration not stated),-4.2,-4.5,-2.3,3.6,0.6,x
CCOC(=O)C1=C(C)NC2=C(C(=O)c3ccccc32)C1c1ccc(O)cc1 (configuration not stated),1.0,42.5*,22.3,-8.2,5.2,49.1*
CN(C)CC#Cc1ccc([C@@H]2[C@H](CO)N3CCCCN(C(=O)C4CC4)C[C@@H]23)cc1,-0.8,x,x,x,x,x
CO[C@@H]1CN(C)C(=O)c2cc(NC(=O)C3CCC3)ccc2OC[C@@H](C)NC[C@@H]1C,-1.3,x,x,x,x,x
COCc1cc(N2CCN(C(=O)OC(C)(C)C)C[C@@H]2C)ccc1N1CC[C@@H](O)C1,x,31.9*,x,11.8,14.7,25.3
CC(C)[C@@H]1CC[C@@H](C)C[C@H]1OC[B-](F)(F)F,x,42.5*,x,-6.0,7.9,47.4*
C[C@H](CO)N1C[C@H](C)[C@@H](CN(C)Cc2ccc(C(F)(F)F)cc2)Oc2c(NC(=O)C3CCOCC3)cccc2C1=O,3.7,x,x,x,x,x
COC(=O)C1=C(C)N(Cc2ccc(C(F)(F)F)cc2)C(=NCc2ccccc2)NC1c1ccc(C(F)(F)F)cc1 (configuration not stated),x,30.9*,x,1.6,2.6,39.5*
Cc1ccc(N2NC(=O)/C(=C/c3ccc(-c4ccc(Cl)c(C(=O)O)c4)o3)C2=O)cc1C,-6.9,12.0,7.8,-7.5,5.0,x
CCOc1ccc(/C=N/NC(=O)c2nnn(-c3nonc3N)c2-c2ccc(OCC)cc2)cc1,-9.2,0.4,-12.9,5.8,-3.6,x
Oc1ccc(Br)cc1/C=N/Nc1ncc(-c2ccccc2)cn1,-2.9,4.9,22.5,-0.7,3.8,x

# Screening data deposited in PubChem BioAssay by several laboratories.
